Sampled rows, rich in hits. Any-hit rate of the full collection: about 2.9%.
PfM18AAP inh = blocks P. falciparum M18 aspartyl aminopeptidase; recombinant PfM18AAP, H-Glu-NHMec fluorogenic cleavage; inhibition, % at 7.35 µM; 290,000 tested, 1.2% active; AID 1822;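 active = inhibition above the campaign mean inhibition over all tested compounds plus 3 SD, cut at about 28% in these data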;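 note: 0% = plate median of test compound wells and 100% = 2 mM ZnCl2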
Runt-SMMHC FRET = blocks binding of human RUNX1 Runt domain to CBFb-SMMHC; Q01196+Q13951; Cerulean-Runt/Venus-CBFb-SMMHC FRET ratio 530/480, 1 h; inhibition, % at 20 µM; 220,000 tested, 0.74% active;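 active = mean inhibition across duplicate retests at 20 µM reaching about 50%, limit read from the data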;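 note: 0% = DMSO wells and 100% = wells with excess untagged CBFb-SMMHC; inhibitors lower the FRET ratio by blocking Runt binding to CBFb-SMMHC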
Runt-CBFb FRET = inhibitors of human RUNX1 Runt domain binding to CBFb | Q01196+Q13951 | Cerulean-Runt/Venus-CBFb FRET ratio 530/480, 1 h | inhibition, % at 20 µM | 220,000 tested, 0.46% active;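 active = inhibition over about 50% at 20 µM in the single-dose screen, limit read from the data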;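 note: 0% = DMSO wells and 100% = excess unlabeled CBFb competitor control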
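Assay system: Cerulean-tagged RUNX1 Runt domain (FRET donor) fusion protein / Amount: 100 nM each of Venus-CBFb and Cerulean-Runt domain / Medium: Tris buffer pH 7.5 with salts and BSA / Also added: Venus-CBFb 100 nM / Schedule: 1 h complex formation plus 1 h compound treatment, room temperature / Signal: FRET fluorescence / Read-out: loss of energy transfer signal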
RanGTP-Impb inh = inhibitors of RanGTP-importin-beta interaction, primary screen, biochemical, FRET, CFP-Ran, YFP-importin-beta, homogeneous. cell-free CFP-Ran/YFP-importin-beta FRET ratio. inhibition, % (test concentration not listed). 300,000 tested, 1.1% active;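 active = more than half of the replicate wells show a fall in the fluorescence ratio signal beyond about 16%, limit read from the data, passing the limit was not always enough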;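 note: 0% = DMSO wells and 100% = Ran loaded with GDP instead of GTP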
RBBP9 inh = inhibitors of human serine hydrolase RBBP9 | O75884 | recombinant RBBP9, FP-Rh probe fluorescence polarization | inhibition, % at 7.94 µM | 220,000 tested, 0.2% active | AID 1515;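 active = inhibition above the campaign mean of all tested compounds plus 3 SD, cut at about 14% in these data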;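 note: plate controls were DMSO wells with RBBP9 for no effect and wells lacking RBBP9 protein for full effect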
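Test system: recombinant human RBBP9. Quantity: 2.5 µM RBBP9 dispensing solution, before mixing. Detection: FP readout at 525/598 nm. Reagent: Serine-hydrolase probe FP-Rh, 375 nM pre-mixing. Measure: % inhibition. Control set: DMSO-treated enzyme wells and wells lacking RBBP9. Buffer or medium: Tris-NaCl-Pluronic buffer, pH 8.0. Times: preincubation 30 min plus labeling 45 min at 25 °C.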
Hck Nef HTS = inhibitors of human Hck kinase activated by Nef; Recombinant Hck-YEEI plus Nef, Z-Lyte FRET kinase assay; inhibition, % at 20 µM; AID 463187; 220,000 tested, 0.68% active; P08631;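 active = Hck-Nef kinase inhibition above about 50%, limit read from the data; inactive = inhibition below that limit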;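 note: 0% = DMSO with Hck plus Nef and 100% = Hck alone without Nef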
Target sequence (P08631 whole entry, looked up): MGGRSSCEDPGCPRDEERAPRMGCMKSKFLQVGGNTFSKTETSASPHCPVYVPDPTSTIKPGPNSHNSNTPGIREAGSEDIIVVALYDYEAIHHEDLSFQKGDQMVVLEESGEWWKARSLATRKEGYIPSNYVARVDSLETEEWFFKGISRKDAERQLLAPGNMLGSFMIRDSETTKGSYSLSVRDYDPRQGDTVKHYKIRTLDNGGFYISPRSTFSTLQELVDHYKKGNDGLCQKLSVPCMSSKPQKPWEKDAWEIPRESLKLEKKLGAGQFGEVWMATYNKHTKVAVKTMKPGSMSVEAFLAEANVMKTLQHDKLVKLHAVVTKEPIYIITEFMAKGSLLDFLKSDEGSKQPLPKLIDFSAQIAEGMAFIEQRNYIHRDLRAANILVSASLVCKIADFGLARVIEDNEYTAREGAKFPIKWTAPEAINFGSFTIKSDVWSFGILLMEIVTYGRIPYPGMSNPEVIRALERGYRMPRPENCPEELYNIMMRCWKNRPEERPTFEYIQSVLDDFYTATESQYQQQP
* = called active by the depositor; ? = inconclusive; . = no result given; + = active, no number.

SMILES	PfM18AAP inh	Runt-SMMHC FRET	Runt-CBFb FRET	RanGTP-Impb inh	RBBP9 inh	Hck Nef HTS
CCCCC1OC23CCCCC2C(C#N)(C(=N)O3)C1(C#N)C#N (stereo unspecified)	7	32	19	24*	-16	1
O=c1c2ccccc2nc2n1CCCCC2	0	-2	-2	2	-4	1
CC(=O)Nc1sc(N/N=C\c2cccc(Cl)c2)nc1-c1cccs1	14	5	9	1	-4	1
CCOc1ccc(S(=O)(=O)N2CCC(C(=O)N3CCc4ccccc4C3)CC2)cc1	-2	.	.	-2	.	.
CC1Sc2ccc(S(=O)(=O)CCC(=O)NCc3ccccc3)cc2NC1=O (stereo unspecified)	0	.	.	-2	.	.
CC(=O)N[C@@H](C)c1nc2ccccc2n1CCCN1CCN(c2nc(-c3ccc(C)cc3)cs2)CC1	6	.	.	9	.	.
O=Cc1ccc(O)c2ncccc12	4	74*	43	9	-3	-1
COc1ccc(CNc2nc3ccccc3s2)cc1OC	2	.	.	6	.	.
O=C(/C=C/c1cn(-c2ccccc2)nc1-c1ccccc1)Nc1ccc(C(=O)O)cc1	-11	-2	-6	-3	-25	-3
S=C(N/N=C/c1ccc(Cl)cc1)N1CCOCC1	30*	4	5	4	-7	4
Clc1ccc(C[n+]2csc3ccccc32)cc1	38*	49	46	.	-5	0
CCN(CC)c1ccc2cc(C#N)c(=O)oc2c1	-3	92*	82*	115*	-7	14
COc1ccccc1C1CN(c2ccc(F)cc2F)N=C1c1cccs1 (stereo unspecified)	-5	83*	16	-10	-7	47
CCOC(=O)c1c(C)[nH]c(C(=O)OC/C(O)=C(\C#N)c2nc3ccccc3[nH]2)c1C	-1	4	-3	.	-6	1
COc1ccc(OC)c(NC(=O)c2cc3oc4ccccc4c3cc2O)c1	5	96*	46	4	-3	6
COCC1CCN(C(=O)c2ccc(OC3CCN(Cc4ccccn4)CC3)cc2)C1 (stereo unspecified)	-12	.	.	1	.	.
N#CC1(C#N)C(c2ccccc2)OC23CCCCCC2C1(C#N)C(=N)O3 (stereo unspecified)	2	80*	40	?	-8	-2
C=CCNC(=O)/C(C#N)=C/c1c(N2CCN(c3ccc(OC)cc3)CC2)nc2c(C)cccn2c1=O	8	.	.	?	.	.
COC(=O)c1c(NC(=O)C2COc3ccccc3O2)sc2c1CCN(Cc1ccccc1)C2 (stereo unspecified)	-2	50	29	69*	-5	1
COc1ccc(CC(=O)N2CCc3cc(OC)c(OC)cc3C2C)c(OC)c1 (stereo unspecified)	4	.	.	2	.	.
O=C(Cc1ccccc1)NCC(=O)OCc1ccc([N+](=O)[O-])cc1	14	-2	-1	4	-2	-1
COc1ccc(C2C=C(c3ccccc3)Nc3ncnn32)cc1 (stereo unspecified)	11	63*	18	6	1	1
COc1cccc(/C(O)=C/c2nc3ccc(C(=O)NCCc4ccc(Cl)cc4)cc3[nH]c2=O)c1	0	10	-11	32*	0	5
CNC(=S)Nc1ccc(OC)c(OC)c1	-5	-3	-4	-1	0	3
Cc1ccccc1NC1=CC(=O)CC(C)(C)C1	-3	-3	2	4	-7	6
SMILES	PfM18AAP inh	Runt-SMMHC FRET	Runt-CBFb FRET	RanGTP-Impb inh	RBBP9 inh	Hck Nef HTS
CC(C)OCCCn1c(=NC(=O)c2cccs2)c(C#N)cc2c(=O)n3ccccc3nc21	-8	81*	77*	103*	-6	23
COc1ccc(CNC(=O)C2=CC(c3ccc(C)cc3)=NS(=O)(=O)N2C)cc1	-4	.	.	4	.	.
COc1cc(C(=O)OCC(=O)NCc2ccco2)cc(OC)c1OC	4	3	1	6	-4	-2
COc1cc(OC)c(/C=C2\SC(=O)N(CC(=O)Nc3ccccc3F)C2=O)c(OC)c1	-6	.	.	46*	.	.
COc1ccc(C(=O)NNC(=S)NC(=O)c2ccc(OC)cc2)cc1	-2	.	.	3	.	.
O=C(NCc1ccco1)c1cc2ccc(O)cc2oc1=O	28*	58*	18	158*	4	+
Cc1ccc(C2C3=C(CC(C)(C)CC3=O)Nc3[nH]c(=S)[nH]c(=O)c32)cc1 (stereo unspecified)	.	71*	18	.	.	.
CN1/C(=C\C=C(/C#N)C(=O)Nc2ccccc2F)C(C)(C)c2ccccc21	2	58*	-1	122*	-10	2
NC(=O)COC(=O)CCCc1c[nH]c2ccccc12	-4	2	-1	1	3	5
CCOC(=O)c1c(NC(=S)Nc2ccccc2)sc2c1CCN(CCc1ccccc1)C2	3	86	94*	.	-15	10
COc1ccc(C)cc1NC(=O)C1CCCN(S(=O)(=O)c2cccnc2)C1 (stereo unspecified)	-4	.	.	1	.	.
O=C(Nc1ccccc1)/C(=C/c1ccc(F)cc1)NC(=O)c1ccco1	4	.	.	?	.	.
COC(=O)C1Sc2[nH]c(=O)sc2C2c3ccccc3OC(=O)C12 (stereo unspecified)	8	-4	17	60*	-2	-1
COc1cc(/C=N/N(c2ccccc2)c2ccccc2)ccc1O	13	.	.	3	.	.
CCCCCCCCOc1ccc(C2OC34CCCCC3C(C#N)(C#N)C2(C#N)C(=N)O4)cc1 (stereo unspecified)	-9	56*	25	44*	-7	4
COC(=O)C1CCN(c2cc(=O)n(Cc3ccc(F)cc3)c(=O)[nH]2)CC1	3	-3	-1	59*	-2	-2
Brc1cccc(OCCCNC2CCCC2)c1	2	.	.	-15	.	.
CCCCN(CC)C(=O)c1cc2c(=O)n3cccc(C)c3nc2s1	-12	.	.	-2	.	.
COC(=O)c1c(NC(=O)COc2ccc(Cl)cc2)sc2c1CC(C)(C)NC2(C)C	1	.	.	1	.	.
CC(OC(=O)c1nsc(Cl)c1Cl)C(=O)NCCc1ccccc1 (stereo unspecified)	-2	.	.	1	.	.
COCCNC(=O)c1c(N)n(/N=C/c2cccs2)c2nc3ccccc3nc12	11	24	62*	95*	-2	4
COc1cc(C2C(C#N)=C(N)Oc3cc(O)ccc32)cc(OC)c1OC (stereo unspecified)	6	-19	12	69*	-3	2
N#C/C(=C/c1ccc(N2CCCCCC2)o1)c1ccc(Cl)cc1	-14	26	28	33*	-10	-26
S=c1[nH]nc(-c2ccco2)n1/N=C/C=C/c1ccco1	23	39	50	-1	-9	2
COc1cccc(N2[C@@H](CC(C)=O)c3ccc(/C=C/C(C)=O)cc3S2(=O)=O)c1	.	.	.	-1	.	.
C=C(C)COc1ccc(C2NC(=O)c3ccccc3O2)cc1OCC (stereo unspecified)	1	.	.	0	.	.
COc1cc2c(cc1OC)CN(Cc1ccc(C)cc1)CC2	-7	.	.	?	.	.
CCCn1cnc2cc(NCc3cccc(OC)c3)ccc21	14	13	10	24*	5	1
CCOC(=O)c1nc(NCCc2ccccc2)sc1C	0	-7	-2	6	-7	15

Screening data deposited in PubChem BioAssay by several laboratories.
